The target in experiment [1] is Cyclin-dependent kinase 1 (Homo sapiens) (UniProt P06493). In words: Inhibition of CDC2 Lys2 labeling site harbouring VLHRDLKPQNLLIDDKGTIK in human A-375 cells at 5 uM by KiNativ Profiling analysis relative to control. Format: cell-based. The method, boiled down:
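Live A375 melanoma cells were treated with compound at 5 or 0.5 μM. The cells were then lysed, and the lysates were labeled with a lysine-reactive ATP or ADP-biotin acyl probe (KiNativ). Inhibition is the compound's protection of each kinase labeling-site peptide from probe labeling, relative to untreated control.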

Experiment [2] deals with T1, Interleukin-1 receptor-associated kinase 4 (Homo sapiens) (UniProt Q9NWZ3).
T1 sequence (whole entry): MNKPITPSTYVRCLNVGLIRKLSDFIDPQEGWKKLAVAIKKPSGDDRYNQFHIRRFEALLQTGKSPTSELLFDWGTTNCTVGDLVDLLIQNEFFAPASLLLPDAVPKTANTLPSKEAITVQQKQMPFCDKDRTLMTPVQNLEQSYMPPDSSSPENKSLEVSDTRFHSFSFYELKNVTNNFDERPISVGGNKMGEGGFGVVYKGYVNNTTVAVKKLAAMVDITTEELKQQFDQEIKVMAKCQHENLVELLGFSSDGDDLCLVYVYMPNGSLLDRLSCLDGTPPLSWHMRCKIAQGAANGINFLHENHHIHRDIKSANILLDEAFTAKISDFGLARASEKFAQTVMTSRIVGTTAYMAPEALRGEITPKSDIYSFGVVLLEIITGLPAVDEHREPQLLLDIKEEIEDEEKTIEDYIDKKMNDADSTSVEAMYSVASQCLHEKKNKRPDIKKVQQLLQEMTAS
In words: Inhibition of IRAK4 Lys2 labeling site in human A-375 cells at 0.05 uM by KiNativ Profiling analysis relative to control. Format: cell-based.

Experiment [3] addresses Calcium/calmodulin-dependent protein kinase type 1 (Homo sapiens) (UniProt Q14012). Kind of experiment: Inhibition of CaMK1alpha Lys1 labeling site harbouring LVAIKCIAK in human A-375 cells at 5 uM by KiNativ Profiling analysis relative to control. Format: cell-based. The method, boiled down:
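Intact A375 melanoma cells were treated with compound at 5 or 0.5 μM, then lysed. Lysate kinases were labeled with a lysine-reactive ATP or ADP-biotin probe (KiNativ). Inhibition is read as protection of each kinase labeling site from probe labeling.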

The nature of experiment [4]: Inhibition of p70S6K ATP Loop labeling site harbouring DLKPENIMLNHQGHVK in human A-375 cells at 5 uM by KiNativ Profiling analysis relative to control. The conditions noted are these: condition cancer.
Experiment [5] has as its target Serine/threonine-protein kinase WNK4 (Homo sapiens) (UniProt Q96J92). In words: Inhibition of Wnk4 ACT labeling site in human A-375 cells at 5 uM by KiNativ Profiling analysis relative to control. Format: cell-based.
The target in experiment [6] is T2, Serine/threonine-protein kinase LATS2 (Homo sapiens) (UniProt Q9NRM7).
T2 sequence (whole entry): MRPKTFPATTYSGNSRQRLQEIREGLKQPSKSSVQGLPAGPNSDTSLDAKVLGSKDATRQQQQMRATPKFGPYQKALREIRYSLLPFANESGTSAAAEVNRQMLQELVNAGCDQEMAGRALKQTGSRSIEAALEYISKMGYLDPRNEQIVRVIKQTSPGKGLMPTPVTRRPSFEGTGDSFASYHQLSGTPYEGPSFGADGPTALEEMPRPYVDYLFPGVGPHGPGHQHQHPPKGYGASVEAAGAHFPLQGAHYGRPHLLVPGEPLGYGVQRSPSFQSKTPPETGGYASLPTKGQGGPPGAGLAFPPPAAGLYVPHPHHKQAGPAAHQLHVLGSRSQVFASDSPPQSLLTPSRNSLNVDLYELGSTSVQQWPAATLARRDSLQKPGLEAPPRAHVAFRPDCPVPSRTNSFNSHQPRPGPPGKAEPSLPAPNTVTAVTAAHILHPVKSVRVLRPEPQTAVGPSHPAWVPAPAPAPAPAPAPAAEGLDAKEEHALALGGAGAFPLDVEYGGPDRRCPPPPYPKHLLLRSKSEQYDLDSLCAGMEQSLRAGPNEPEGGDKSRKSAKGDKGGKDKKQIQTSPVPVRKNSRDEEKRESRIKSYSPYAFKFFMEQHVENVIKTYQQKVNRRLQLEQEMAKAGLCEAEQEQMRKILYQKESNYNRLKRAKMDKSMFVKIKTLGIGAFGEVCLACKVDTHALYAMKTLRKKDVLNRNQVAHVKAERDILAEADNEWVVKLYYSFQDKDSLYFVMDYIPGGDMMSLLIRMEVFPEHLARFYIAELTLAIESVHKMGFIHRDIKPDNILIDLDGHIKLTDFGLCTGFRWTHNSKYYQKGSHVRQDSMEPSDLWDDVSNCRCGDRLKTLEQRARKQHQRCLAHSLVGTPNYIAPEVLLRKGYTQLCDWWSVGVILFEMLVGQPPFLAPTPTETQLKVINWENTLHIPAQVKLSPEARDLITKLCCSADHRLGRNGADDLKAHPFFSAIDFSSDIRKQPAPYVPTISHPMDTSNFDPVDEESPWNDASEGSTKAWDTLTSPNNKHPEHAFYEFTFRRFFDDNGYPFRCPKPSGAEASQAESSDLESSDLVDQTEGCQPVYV
Kind of experiment: Inhibition of LATS2 Lys2 labeling site in human A-375 cells at 0.5 uM by KiNativ Profiling analysis relative to control. Format: cell-based.

Experiment [7] has as its target Epidermal growth factor receptor (Homo sapiens) (UniProt P00533). In words: Inhibition of EGFR ACT labeling site harbouring LLGAEEKEYHAEGGKVPIK in human A-375 cells at 5 uM by KiNativ Profiling analysis relative to control. Format: cell-based. The procedure, abridged: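 Live A375 melanoma cells were treated with compound at 0.5 or 5 μM, then lysed. Lysates were labeled with a lysine-reactive ATP or ADP-biotin probe. The read-out was protection of each kinase probe-labeling site from labeling, relative to control.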

Experiment [8] concerns the target T3, Serine/threonine-protein kinase 3 (Homo sapiens) (UniProt Q13188).
T3 sequence (whole entry): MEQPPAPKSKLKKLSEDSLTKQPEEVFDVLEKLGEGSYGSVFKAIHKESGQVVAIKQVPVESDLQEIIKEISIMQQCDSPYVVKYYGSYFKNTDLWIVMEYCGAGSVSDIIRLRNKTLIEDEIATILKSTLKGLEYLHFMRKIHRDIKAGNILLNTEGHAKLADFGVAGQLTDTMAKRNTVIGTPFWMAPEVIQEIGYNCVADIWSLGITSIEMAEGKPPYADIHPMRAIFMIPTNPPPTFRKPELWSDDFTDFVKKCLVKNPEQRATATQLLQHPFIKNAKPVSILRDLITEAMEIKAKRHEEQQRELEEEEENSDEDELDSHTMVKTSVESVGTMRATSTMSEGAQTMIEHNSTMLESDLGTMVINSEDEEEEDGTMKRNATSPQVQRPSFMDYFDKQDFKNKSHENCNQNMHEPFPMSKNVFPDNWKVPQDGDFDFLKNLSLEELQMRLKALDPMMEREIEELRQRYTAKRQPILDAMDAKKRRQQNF
In words: Inhibition of MST2 Lys2 labeling site harbouring DIKAGNILLNTEGHAK in human A-375 cells at 5 uM by KiNativ Profiling analysis relative to control. Format: cell-based.

SMILES strings stand for the structures.

This is an account of results in ChEMBL document CHEMBL5696442, “Discovery of type II inhibitors of TGFβ-activated kinase 1 (TAK1) and mitogen-activated protein kinase kinase kinase kinase 2 (MAP4K2)” (J Med Chem, 2015).

Sequence of Serine/threonine-protein kinase WNK4 (Homo sapiens) (Q96J92 whole entry): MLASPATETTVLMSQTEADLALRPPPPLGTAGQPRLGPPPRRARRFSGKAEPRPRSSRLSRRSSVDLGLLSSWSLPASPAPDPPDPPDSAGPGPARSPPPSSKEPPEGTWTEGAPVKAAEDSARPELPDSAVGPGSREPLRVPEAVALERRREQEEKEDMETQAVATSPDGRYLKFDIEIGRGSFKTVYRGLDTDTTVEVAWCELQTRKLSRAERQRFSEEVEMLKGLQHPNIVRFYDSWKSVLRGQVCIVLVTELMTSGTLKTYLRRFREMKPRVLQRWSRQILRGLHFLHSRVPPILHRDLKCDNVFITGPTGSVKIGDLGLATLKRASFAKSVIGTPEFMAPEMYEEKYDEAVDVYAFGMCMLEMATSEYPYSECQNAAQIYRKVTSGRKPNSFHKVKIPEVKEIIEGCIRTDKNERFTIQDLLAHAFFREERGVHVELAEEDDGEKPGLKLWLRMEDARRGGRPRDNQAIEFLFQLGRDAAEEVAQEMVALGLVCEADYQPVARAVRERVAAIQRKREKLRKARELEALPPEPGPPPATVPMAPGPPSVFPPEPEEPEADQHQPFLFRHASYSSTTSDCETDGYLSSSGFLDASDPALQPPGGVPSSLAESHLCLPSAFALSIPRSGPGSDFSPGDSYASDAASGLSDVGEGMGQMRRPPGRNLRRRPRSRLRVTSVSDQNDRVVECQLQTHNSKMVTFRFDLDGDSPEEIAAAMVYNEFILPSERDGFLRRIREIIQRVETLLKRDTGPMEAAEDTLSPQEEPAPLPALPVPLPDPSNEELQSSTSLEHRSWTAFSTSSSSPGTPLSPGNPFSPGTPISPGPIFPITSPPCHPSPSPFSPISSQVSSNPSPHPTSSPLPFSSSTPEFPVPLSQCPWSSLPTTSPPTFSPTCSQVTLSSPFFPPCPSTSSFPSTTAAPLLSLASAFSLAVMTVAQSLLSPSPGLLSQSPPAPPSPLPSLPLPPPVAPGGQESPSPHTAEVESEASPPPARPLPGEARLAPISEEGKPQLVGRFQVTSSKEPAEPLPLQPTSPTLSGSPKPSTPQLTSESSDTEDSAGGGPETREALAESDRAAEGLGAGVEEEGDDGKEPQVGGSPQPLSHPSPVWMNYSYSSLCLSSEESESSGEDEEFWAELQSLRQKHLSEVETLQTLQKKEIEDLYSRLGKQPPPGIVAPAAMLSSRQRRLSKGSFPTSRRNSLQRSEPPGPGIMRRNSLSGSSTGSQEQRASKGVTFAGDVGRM
Sequence of Epidermal growth factor receptor (Homo sapiens) (P00533 whole entry): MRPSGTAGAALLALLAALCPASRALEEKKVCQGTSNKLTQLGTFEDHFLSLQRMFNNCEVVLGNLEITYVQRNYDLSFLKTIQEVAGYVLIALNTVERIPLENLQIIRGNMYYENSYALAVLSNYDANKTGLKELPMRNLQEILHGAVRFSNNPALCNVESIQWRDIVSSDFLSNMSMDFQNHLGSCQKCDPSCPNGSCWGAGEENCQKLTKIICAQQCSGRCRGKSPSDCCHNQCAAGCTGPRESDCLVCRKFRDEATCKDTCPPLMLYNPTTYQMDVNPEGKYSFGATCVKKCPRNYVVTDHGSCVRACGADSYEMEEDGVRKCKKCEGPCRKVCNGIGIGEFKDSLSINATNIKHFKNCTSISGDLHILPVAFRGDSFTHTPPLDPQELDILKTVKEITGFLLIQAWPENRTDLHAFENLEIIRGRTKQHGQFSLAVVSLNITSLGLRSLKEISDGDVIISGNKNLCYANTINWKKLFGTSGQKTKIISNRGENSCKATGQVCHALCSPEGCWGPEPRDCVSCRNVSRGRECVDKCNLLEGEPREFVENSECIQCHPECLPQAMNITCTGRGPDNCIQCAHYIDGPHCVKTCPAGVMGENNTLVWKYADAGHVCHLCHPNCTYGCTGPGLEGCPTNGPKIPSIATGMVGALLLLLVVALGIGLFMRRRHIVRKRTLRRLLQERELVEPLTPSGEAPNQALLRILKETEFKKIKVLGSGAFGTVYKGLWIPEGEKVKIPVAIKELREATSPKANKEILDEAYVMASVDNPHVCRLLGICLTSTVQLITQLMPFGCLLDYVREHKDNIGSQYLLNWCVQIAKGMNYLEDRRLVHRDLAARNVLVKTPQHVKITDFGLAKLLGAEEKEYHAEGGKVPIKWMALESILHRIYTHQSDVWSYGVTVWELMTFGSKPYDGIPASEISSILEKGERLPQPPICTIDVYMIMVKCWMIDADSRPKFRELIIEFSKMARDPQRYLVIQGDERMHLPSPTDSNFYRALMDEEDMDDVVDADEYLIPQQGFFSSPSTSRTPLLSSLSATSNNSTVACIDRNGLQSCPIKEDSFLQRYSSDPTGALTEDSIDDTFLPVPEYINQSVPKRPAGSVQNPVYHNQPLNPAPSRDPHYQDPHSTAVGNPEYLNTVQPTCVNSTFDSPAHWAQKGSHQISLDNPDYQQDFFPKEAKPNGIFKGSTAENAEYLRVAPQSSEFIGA
Sequence of Calcium/calmodulin-dependent protein kinase type 1 (Homo sapiens) (Q14012 whole entry, looked up): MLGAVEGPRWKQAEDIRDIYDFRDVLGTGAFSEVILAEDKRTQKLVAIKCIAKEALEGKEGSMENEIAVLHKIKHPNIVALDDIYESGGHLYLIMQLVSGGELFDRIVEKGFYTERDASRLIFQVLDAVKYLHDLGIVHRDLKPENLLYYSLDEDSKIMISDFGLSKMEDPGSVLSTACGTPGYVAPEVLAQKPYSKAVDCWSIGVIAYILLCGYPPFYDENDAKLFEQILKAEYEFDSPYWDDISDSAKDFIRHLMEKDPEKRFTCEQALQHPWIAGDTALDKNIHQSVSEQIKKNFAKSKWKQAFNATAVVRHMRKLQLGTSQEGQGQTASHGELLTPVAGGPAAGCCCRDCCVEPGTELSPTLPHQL
Sequence of Cyclin-dependent kinase 1 (Homo sapiens) (P06493 whole entry, looked up): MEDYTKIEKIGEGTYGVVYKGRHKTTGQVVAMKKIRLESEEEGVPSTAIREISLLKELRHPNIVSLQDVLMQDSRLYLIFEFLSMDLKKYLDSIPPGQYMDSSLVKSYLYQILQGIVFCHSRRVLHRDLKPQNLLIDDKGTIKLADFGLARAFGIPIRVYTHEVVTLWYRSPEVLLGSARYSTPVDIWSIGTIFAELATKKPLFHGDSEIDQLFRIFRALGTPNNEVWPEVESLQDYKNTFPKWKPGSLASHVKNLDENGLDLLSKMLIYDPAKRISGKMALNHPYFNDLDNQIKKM

Take `CCN1CCN(Cc2ccc(NC(=O)c3ccc(C)c(/C=C/c4cnc5[nH]ccc5c4OC)c3)cc2C(F)(F)F)CC1`: the inhibition was -3.1% in experiment [1]; 9.7% in experiment [2]; 31.9% in experiment [3]; -4.5% in experiment [5]; 6.4% in experiment [6]; -7.4% in experiment [7]. In experiment [8], the inhibition came to 14.1%. Also, the inhibition at 5 µM in experiment [4] was -8%.

On to `CCN1CCN(Cc2ccc(NC(=O)c3ccc(C)c(Oc4ccnc5[nH]ccc45)c3)cc2C(F)(F)F)CC1`, for which the inhibition in experiment [1] turned out to be 34.7%; in experiment [2] it was 6.9%; in experiment [3], 91.8%; in experiment [5] it was 14.4%; in experiment [6], 12.6%; in experiment [7], 0.7%. Further, in experiment [8], the inhibition is 3.5%. The inhibition at 5 µM in experiment [4] was found to be 14.7%.
